Columns and labels:
[1] = system: human breast adenocarcinoma cell line, MCF-7; experiment: MTT cell viability assay on MCF-7, 72 h exposure; assay type: cell-based; conditions: MCF-7, 72 h of exposure
Procedure, shortened: (§1)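 HT-29 was grown in McCoy's 5A with 10% FBS. MCF-7 was grown in MEM with 10% FBS and 0.01 mg/mL insulin. Both were kept at 37°C, 5% CO2, trypsinized at 70–80% confluency and seeded at 1.5×10^4 cells/well for 24 h. Cells were then exposed for 72 h to test compound in 5% DMSO/95% medium, with DMSO-medium controls. MTT was added as a 2.67 mg/mL solution for 2 h. Formazan was dissolved in 10% Triton X-100/isopropanol and read at A570 minus A620. IC50 came from a sigmoidal fit of viability vs log concentration, eight replicas, triplicate, ±SD.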

[2] = biological target: T1, apo-human transferrin (apo-hTf) (Homo sapiens, UniProt P02787); experiment: Fluorescence quenching of apo-hTf; assay type: binding; conditions: for biomolecular quenching rate constant kq: kq=Ksv/τ0; for Stern-Volmer quenching constant Ksv / number of binding sites n: pH 7.4; for quenching association constant Ka: pH 7.4, modified Stern-Volmer
Procedure, shortened: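 Intrinsic fluorescence of apo-hTf in Tris-HCl pH 7.4 was titrated with test compound (Tris-HCl/2% DMSO). Conditions: excitation 280 nm, emission 290–500 nm, slits 10/5 nm, 1.0 cm quartz cell, at 296, 303, 310 and 317 K, triplicate titrations. Intensities were corrected for inner filter effect using absorbances at excitation and emission wavelengths. Ksv came from Stern-Volmer plots of F0/F vs [Q]; kq = Ksv/τ0 (τ0 ~1.0×10−8); Ka and n came from the modified Stern-Volmer equation.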

[3] = biological target: T1, apo-human transferrin (apo-hTf); experiment: Far-UV circular dichroism titration of apo-hTf, secondary structure content
Procedure, shortened: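 Apo-hTf (4.0×10−7 mol L−1) in 2 mM Tris-HCl pH 7.4 was titrated with a 1.0×10−3 mol L−1 stock of test compound in Tris-HCl/2% DMSO, to final 0–2.4×10−6 mol L−1. Far-UV CD was recorded from 190–250 nm under nitrogen in a 1.0 cm cell: six scans at 100 nm/min. Baseline was buffer ± DMSO at room temperature. α-Helix was derived from MRE at 208 nm; β-sheet and random coil by the CD-RRG method.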

[4] = biological target: T1, apo-human transferrin (apo-hTf); experiment: Fluorescence resonance energy transfer; assay type: binding; conditions: for Förster critical energy transfer distance R0 / binding distance r (donor-acceptor): k^2=2/3, n=1.336, ØD=0.118; for efficiency of energy transfer E: room temperature, 1.0×10^−5 mol L^−1 each
Procedure, shortened: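 Emission spectrum of 1.0×10−5 mol L−1 apo-hTf and absorption spectrum of 1.0×10−5 mol L−1 test compound were recorded in 20 mM Tris-HCl pH 7.4 at room temperature, 260–450 nm, and their spectral overlap determined. E was calculated from apo-hTf fluorescence without and with equimolar test compound. R0 and donor–acceptor distance r came from Förster equations.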

[5] = biological target: T1, apo-human transferrin (apo-hTf); experiment: UV-Vis absorbance titration of apo-hTf; assay type: binding; conditions: for Ka at 280 nm: absorbance at 280 nm; for Association constants, Ka, 280 nm: absorbance of apo-hTf at 280 nm, pH 7.4
[6] = biological target: T1, apo-human transferrin (apo-hTf); experiment: Thermodynamic parameters of apo-hTf complex formation; assay type: binding; conditions: for ∆H° / ∆S°: pH 7.4, from Ksv at 296-317 K
Procedure, shortened: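 Ksv values were obtained from apo-hTf fluorescence quenching at pH 7.4 at 296, 303, 310 and 317 K. ΔH°, ΔS° and ΔG° were derived from linear regression of ln(Ksv) vs 1/T (Van't Hoff equation).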

[7] = system: human colorectal adenocarcinoma cell line, HT-29; experiment: MTT cell viability assay on HT-29, 72 h exposure; assay type: cell-based; conditions: read-out: IC50 (±SD), HT-29, HT-29, 72 h of exposure
Procedure, shortened: as §1

T1 sequence (P02787 20-698): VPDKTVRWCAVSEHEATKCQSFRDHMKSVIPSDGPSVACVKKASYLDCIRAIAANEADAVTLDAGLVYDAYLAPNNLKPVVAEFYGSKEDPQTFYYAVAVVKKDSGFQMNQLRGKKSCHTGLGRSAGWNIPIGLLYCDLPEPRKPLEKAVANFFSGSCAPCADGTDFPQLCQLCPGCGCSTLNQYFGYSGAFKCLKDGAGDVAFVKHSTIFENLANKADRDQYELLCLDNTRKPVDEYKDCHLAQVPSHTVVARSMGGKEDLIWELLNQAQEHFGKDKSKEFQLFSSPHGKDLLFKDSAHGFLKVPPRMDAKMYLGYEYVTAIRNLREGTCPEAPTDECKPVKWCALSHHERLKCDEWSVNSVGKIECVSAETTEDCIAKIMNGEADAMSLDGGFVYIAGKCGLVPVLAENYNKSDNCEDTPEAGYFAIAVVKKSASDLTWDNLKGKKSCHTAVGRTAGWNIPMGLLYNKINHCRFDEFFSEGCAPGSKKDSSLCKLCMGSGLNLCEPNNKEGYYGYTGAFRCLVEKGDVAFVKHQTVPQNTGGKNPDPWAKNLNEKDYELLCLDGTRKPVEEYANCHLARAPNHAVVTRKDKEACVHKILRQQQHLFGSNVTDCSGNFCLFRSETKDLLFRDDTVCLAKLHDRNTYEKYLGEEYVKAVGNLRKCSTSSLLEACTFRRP

[Cl-].[Cl-].[Hf+4].c1cc[cH-]c1.c1cc[cH-]c1 [Cp2HfCl2]
IC50 (±SD), MCF-7 [1]: proliferative activity
IC50 (±SD), MCF-7 ([1]; listed as Cp^2HfCl^2): Proliferative
biomolecular quenching rate constant kq ([2]; 296 K): 1.97e+11 M⁻¹ s⁻¹
Stern-Volmer quenching constant Ksv ([2]; 296 K): 1970 M⁻¹
number of binding sites n ([2]; 296 K): 1.15
quenching association constant Ka ([2]; 296 K): 8900 M⁻¹
biomolecular quenching rate constant kq ([2]; 303 K): 1.57e+11 M⁻¹ s⁻¹
Stern-Volmer quenching constant Ksv ([2]; 303 K): 1570 M⁻¹
number of binding sites n ([2]; 303 K): 1.17
quenching association constant Ka ([2]; 303 K): 8100 M⁻¹
biomolecular quenching rate constant kq ([2]; 310 K): 1.36e+11 M⁻¹ s⁻¹
Stern-Volmer quenching constant Ksv ([2]; 310 K): 1360 M⁻¹
number of binding sites n ([2]; 310 K): 1.18
quenching association constant Ka ([2]; 310 K): 7500 M⁻¹
biomolecular quenching rate constant kq ([2]; 317 K): 1.24e+11 M⁻¹ s⁻¹
Stern-Volmer quenching constant Ksv ([2]; 317 K): 1240 M⁻¹
number of binding sites n ([2]; 317 K): 1.19
quenching association constant Ka ([2]; 317 K): 7000 M⁻¹
other secondary structure content of apo-hTf ([3]; compound concentration 0.4 (M)): 19.1%
random coil content of apo-hTf ([3]; compound concentration 0.4 (M)): 33.7%
α-helix content of apo-hTf ([3]; compound concentration 0.4 (M)): 29.7%
β-sheet content of apo-hTf ([3]; compound concentration 0.4 (M)): 17.5%
other secondary structure content of apo-hTf ([3]; compound concentration 0.8 (M)): 19.1%
random coil content of apo-hTf ([3]; compound concentration 0.8 (M)): 33.8%
α-helix content of apo-hTf ([3]; compound concentration 0.8 (M)): 29.5%
β-sheet content of apo-hTf ([3]; compound concentration 0.8 (M)): 17.6%
other secondary structure content of apo-hTf ([3]; compound concentration 1.2 (M)): 19.2%
random coil content of apo-hTf ([3]; compound concentration 1.2 (M)): 33.8%
α-helix content of apo-hTf ([3]; compound concentration 1.2 (M)): 29.3%
β-sheet content of apo-hTf ([3]; compound concentration 1.2 (M)): 17.7%
other secondary structure content of apo-hTf ([3]; compound concentration 1.6 (M)): 19.1%
random coil content of apo-hTf ([3]; compound concentration 1.6 (M)): 34%
α-helix content of apo-hTf ([3]; compound concentration 1.6 (M)): 29.1%
β-sheet content of apo-hTf ([3]; compound concentration 1.6 (M)): 17.8%
other secondary structure content of apo-hTf ([3]; compound concentration 2 (M)): 19.1%
random coil content of apo-hTf ([3]; compound concentration 2 (M)): 34%
α-helix content of apo-hTf ([3]; compound concentration 2 (M)): 29%
β-sheet content of apo-hTf ([3]; compound concentration 2 (M)): 17.9%
other secondary structure content of apo-hTf ([3]; compound concentration 2.4 (M)): 19.2%
random coil content of apo-hTf ([3]; compound concentration 2.4 (M)): 34.1%
α-helix content of apo-hTf ([3]; compound concentration 2.4 (M)): 28.7%
β-sheet content of apo-hTf ([3]; compound concentration 2.4 (M)): 18%
Förster critical energy transfer distance R0 [4]: 6.91 nm
binding distance r (donor-acceptor) [4]: 9.47 nm
efficiency of energy transfer E [4]: 0.131
Ka at 280 nm [5]: 2110 M⁻¹
Association constants, Ka, 280 nm [5]: 2.11 10^3 M^−1
∆G° ([6]; 296 K): -18.59 kJ/mol
∆G° ([6]; 303 K): -18.62 kJ/mol
∆G° ([6]; 310 K): -18.66 kJ/mol
∆G° ([6]; 317 K): -18.70 kJ/mol
∆H° [6]: -17.07 kJ/mol
∆S° [6]: 5.13 J/mol K
IC50 [7]: 564 µM

[Cl][Zr+2][Cl].c1cc[cH-]c1.c1cc[cH-]c1 [Cp2ZrCl2]
IC50 (±SD), MCF-7 [1]: proliferative activity
IC50 (±SD), MCF-7 ([1]; listed as Cp^2ZrCl^2): Proliferative
biomolecular quenching rate constant kq ([2]; 296 K): 2.39e+11 M⁻¹ s⁻¹
Stern-Volmer quenching constant Ksv ([2]; 296 K): 2390 M⁻¹
number of binding sites n ([2]; 296 K): 1.07
quenching association constant Ka ([2]; 296 K): 4400 M⁻¹
biomolecular quenching rate constant kq ([2]; 303 K): 1.97e+11 M⁻¹ s⁻¹
Stern-Volmer quenching constant Ksv ([2]; 303 K): 1970 M⁻¹
number of binding sites n ([2]; 303 K): 1.03
quenching association constant Ka ([2]; 303 K): 2600 M⁻¹
biomolecular quenching rate constant kq ([2]; 310 K): 1.79e+11 M⁻¹ s⁻¹
Stern-Volmer quenching constant Ksv ([2]; 310 K): 1790 M⁻¹
number of binding sites n ([2]; 310 K): 1.01
quenching association constant Ka ([2]; 310 K): 2000 M⁻¹
biomolecular quenching rate constant kq ([2]; 317 K): 1.5e+11 M⁻¹ s⁻¹
Stern-Volmer quenching constant Ksv ([2]; 317 K): 1500 M⁻¹
number of binding sites n ([2]; 317 K): 1
quenching association constant Ka ([2]; 317 K): 1600 M⁻¹
other secondary structure content of apo-hTf ([3]; compound concentration 0.4 (M)): 18.9%
random coil content of apo-hTf ([3]; compound concentration 0.4 (M)): 33.8%
α-helix content of apo-hTf ([3]; compound concentration 0.4 (M)): 29.2%
β-sheet content of apo-hTf ([3]; compound concentration 0.4 (M)): 18.1%
other secondary structure content of apo-hTf ([3]; compound concentration 0.8 (M)): 18.8%
random coil content of apo-hTf ([3]; compound concentration 0.8 (M)): 33.9%
α-helix content of apo-hTf ([3]; compound concentration 0.8 (M)): 29.1%
β-sheet content of apo-hTf ([3]; compound concentration 0.8 (M)): 18.2%
other secondary structure content of apo-hTf ([3]; compound concentration 1.2 (M)): 18.8%
random coil content of apo-hTf ([3]; compound concentration 1.2 (M)): 33.9%
α-helix content of apo-hTf ([3]; compound concentration 1.2 (M)): 29%
β-sheet content of apo-hTf ([3]; compound concentration 1.2 (M)): 18.3%
other secondary structure content of apo-hTf ([3]; compound concentration 1.6 (M)): 18.9%
random coil content of apo-hTf ([3]; compound concentration 1.6 (M)): 33.9%
α-helix content of apo-hTf ([3]; compound concentration 1.6 (M)): 28.8%
β-sheet content of apo-hTf ([3]; compound concentration 1.6 (M)): 18.4%
other secondary structure content of apo-hTf ([3]; compound concentration 2 (M)): 18.9%
random coil content of apo-hTf ([3]; compound concentration 2 (M)): 34%
α-helix content of apo-hTf ([3]; compound concentration 2 (M)): 28.6%
β-sheet content of apo-hTf ([3]; compound concentration 2 (M)): 18.5%
other secondary structure content of apo-hTf ([3]; compound concentration 2.4 (M)): 18.9%
random coil content of apo-hTf ([3]; compound concentration 2.4 (M)): 34.1%
α-helix content of apo-hTf ([3]; compound concentration 2.4 (M)): 28.4%
β-sheet content of apo-hTf ([3]; compound concentration 2.4 (M)): 18.6%
Förster critical energy transfer distance R0 [4]: 7.3 nm
binding distance r (donor-acceptor) [4]: 10.03 nm
efficiency of energy transfer E [4]: 0.129
Ka at 280 nm [5]: 2220 M⁻¹
Association constants, Ka, 280 nm [5]: 2.22 10^3 M^−1
∆G° ([6]; 296 K): -19.12 kJ/mol
∆G° ([6]; 303 K): -19.18 kJ/mol
∆G° ([6]; 310 K): -19.24 kJ/mol
∆G° ([6]; 317 K): -19.30 kJ/mol
∆H° [6]: -16.63 kJ/mol
∆S° [6]: 8.41 J/mol K
IC50 [7]: 774 µM

Source: paper PMC7668563 (International journal of molecular biology (Edmond, Okla.), 2020)
